Test results reported in ChEMBL document CHEMBL1143965, “N-Phenyl-N'-(2-chloroethyl)ureas (CEUs) as potential antineoplastic agents. Part 3: role of carbonyl groups in the covalent binding to the colchicine-binding site” (2008).

Columns and labels:
Format in all cases: functional
HT-29 = assay: Antiproliferative activity against human HT29 cells after 48 hrs; settings: HT-29, 48 h
How it was run: (§1)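 NCI-style sulforhodamine B growth assay. Cells in high-glucose DMEM with 5% iron-supplemented bovine calf serum were preincubated 24 h at 37 °C, 5% CO2. Drugs in DMSO (final <0.5%) were added at 0.1–100 µM final for 48 h. Cells were fixed with cold TCA (10% final, 60 min, 4 °C), stained with 0.1% SRB, solubilized in 20 mM Tris, and read at 585 nm against a day-0 plate. GI50 was taken; at least two runs in triplicate.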

M21 [1] = assay: Antiproliferative activity against human M21 cells after 48 hrs; settings: M21, 48 h; how it was run: as §1
MCF7 = assay: Antiproliferative activity against human MCF7 cells after 48 hrs; settings: MCF7, 48 h; how it was run: as §1
M21 [2] = assay: Induction of apoptosis in human M21 cells at 5 uM
M21 [3] = assay: Induction of apoptosis in human M21 cells at 15 uM
M21 [4] = assay: Cell cycle arrest in human M21 cells by accumulation at G0/G1 phase at 5 uM after 24 hrs by flow cytometry
How it was run: (§2)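 Exponentially growing M21 cells were exposed to drug (DMSO vehicle, <0.5% v/v) for 24 h, then collected and fixed with ice-cold ethanol. 5×10^5 cells were stained in PBS with 50 µg/mL propidium iodide plus 40 U/mL RNase A for 30 min at room temperature. Phase distribution was measured by flow cytometry.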

M21 [5] = assay: Cell cycle arrest in human M21 cells by accumulation at G0/G1 phase at 15 uM after 24 hrs by flow cytometry; how it was run: as §2
M21 [6] = assay: Cell cycle arrest in human M21 cells by accumulation at S phase at 5 uM after 24 hrs by flow cytometry; how it was run: as §2
M21 [7] = assay: Cell cycle arrest in human M21 cells by accumulation at S phase at 15 uM after 24 hrs by flow cytometry; how it was run: as §2
M21 [8] = assay: Cell cycle arrest in human M21 cells by accumulation at G2/M phase at 5 uM after 24 hrs by flow cytometry; how it was run: as §2
M21 [9] = assay: Cell cycle arrest in human M21 cells by accumulation at G2/M phase at 15 uM after 24 hrs by flow cytometry; how it was run: as §2
M21 [10] = assay: Cell cycle arrest in human M21 cells by accumulation at G0/G1 phase at 3 uM after 24 hrs by flow cytometry; how it was run: as §2
M21 [11] = assay: Cell cycle arrest in human M21 cells by accumulation at G0/G1 phase at 10 uM after 24 hrs by flow cytometry; how it was run: as §2
M21 [12] = assay: Cell cycle arrest in human M21 cells by accumulation at S phase at 3 uM after 24 hrs by flow cytometry; how it was run: as §2
M21 [13] = assay: Cell cycle arrest in human M21 cells by accumulation at S phase at 10 uM after 24 hrs by flow cytometry; how it was run: as §2
M21 [14] = assay: Cell cycle arrest in human M21 cells by accumulation at G2/M phase at 3 uM after 24 hrs by flow cytometry; how it was run: as §2
M21 [15] = assay: Cell cycle arrest in human M21 cells by accumulation at G2/M phase at 10 uM after 24 hrs by flow cytometry; how it was run: as §2
M21 [16] = assay: Induction of apoptosis in human M21 cells at 3 uM
M21 [17] = assay: Induction of apoptosis in human M21 cells at 10 uM
M21 [18] = assay: (§3) Cell cycle arrest in human M21 cells by accumulation at G0/G1 phase at 1.2 uM after 24 hrs by flow cytometry; how it was run: as §2
M21 [19] = assay: Cell cycle arrest in human M21 cells by accumulation at G0/G1 phase at 4 uM after 24 hrs by flow cytometry; how it was run: as §2
M21 [20] = assay: Cell cycle arrest in human M21 cells by accumulation at S phase at 1.2 uM after 24 hrs by flow cytometry; how it was run: as §2
M21 [21] = assay: Cell cycle arrest in human M21 cells by accumulation at S phase at 4 uM after 24 hrs by flow cytometry; how it was run: as §2
M21 [22] = assay: as §3; how it was run: as §2; remark: listed apart in the source
M21 [23] = assay: Cell cycle arrest in human M21 cells by accumulation at G2/M phase at 4 uM after 24 hrs by flow cytometry; how it was run: as §2
M21 [24] = assay: Induction of apoptosis in human M21 cells at 1.2 uM
M21 [25] = assay: Induction of apoptosis in human M21 cells at 4 uM
M21 [26] = assay: Induction of apoptosis in human M21 cells at 7 uM
M21 [27] = assay: Induction of apoptosis in human M21 cells at 21 uM
M21 [28] = assay: Induction of apoptosis in human M21 cells at 175 uM
M21 [29] = assay: Cell cycle arrest in human M21 cells by accumulation at G0/G1 phase at 7 uM after 24 hrs by flow cytometry; how it was run: as §2
M21 [30] = assay: Cell cycle arrest in human M21 cells by accumulation at G0/G1 phase at 21 uM after 24 hrs by flow cytometry; how it was run: as §2
M21 [31] = assay: Cell cycle arrest in human M21 cells by accumulation at G0/G1 phase at 175 uM after 24 hrs by flow cytometry; how it was run: as §2
M21 [32] = assay: Cell cycle arrest in human M21 cells by accumulation at S phase at 7 uM after 24 hrs by flow cytometry; how it was run: as §2
M21 [33] = assay: Cell cycle arrest in human M21 cells by accumulation at S phase at 21 uM after 24 hrs by flow cytometry; how it was run: as §2
M21 [34] = assay: Cell cycle arrest in human M21 cells by accumulation at S phase at 175 uM after 24 hrs by flow cytometry; how it was run: as §2
M21 [35] = assay: Cell cycle arrest in human M21 cells by accumulation at G2/M phase at 7 uM after 24 hrs by flow cytometry; how it was run: as §2
M21 [36] = assay: Cell cycle arrest in human M21 cells by accumulation at G2/M phase at 21 uM after 24 hrs by flow cytometry; how it was run: as §2
M21 [37] = assay: Cell cycle arrest in human M21 cells by accumulation at G2/M phase at 175 uM after 24 hrs by flow cytometry; how it was run: as §2

With NC(=O)Cc1cccc(NC(=O)NCCCl)c1 the GI50 (HT-29) was over 100 µM, the GI50 (M21 [1]) was over 100 µM and the GI50 (MCF7) was over 100 µM.

Molecule NC(=O)c1cccc(NC(=O)NCCCl)c1 has a GI50 (HT-29) of over 100 µM, a GI50 (M21 [1]) of over 100 µM and a GI50 (MCF7) of over 100 µM.

Work on O=C(O)CCCCCc1cccc(NC(=O)NCCCl)c1 yielded a GI50 (HT-29) of 35.9 µM, a GI50 (M21 [1]) of 47.5 µM and a GI50 (MCF7) of over 100 µM.

NC(=O)CCCCc1cccc(NC(=O)NCCCl)c1 was tested, and the GI50 (HT-29) was 3.6 µM, the GI50 (M21 [1]) was 5.7 µM and the GI50 (MCF7) was 11.2 µM.

In the case of O=C(NCCCl)Nc1cccc(C(=O)O)c1, the GI50 (HT-29) is reported as 68.1 µM, the GI50 (M21 [1]) is reported as 67.9 µM and the GI50 (MCF7) is reported as 82.9 µM.

For CC(=O)CCCCc1cccc(NC(=O)NCCCl)c1, the Activity (M21 [2]) was 11%, the Activity (M21 [3]) was 23% and the Activity (M21 [4]) was 44%. For the same molecule, the Activity (M21 [5]) was 6%, the Activity (M21 [6]) was 13% and the Activity (M21 [7]) was 10%. The Activity (M21 [8]) was 25%, the Activity (M21 [9]) was 53% and the GI50 (HT-29) was 0.6 µM. For the same molecule, the GI50 (M21 [1]) was 1.1 µM and the GI50 (MCF7) was 2 µM.

In the case of CC(=O)CCCCCc1cccc(NC(=O)NCCCl)c1, the Activity (M21 [2]) is reported as 21%, the Activity (M21 [3]) is reported as 16% and the Activity (M21 [4]) is reported as 10%. It also gave an Activity (M21 [5]) of 11%, an Activity (M21 [6]) of 18% and an Activity (M21 [7]) of 18%. The Activity (M21 [8]) was 48%, the Activity (M21 [9]) was 53% and the GI50 (HT-29) was 0.9 µM. The GI50 (M21 [1]) was 2.1 µM and the GI50 (MCF7) was 3.9 µM.

With CCCCCc1cccc(NC(=O)NCCCl)c1 the Activity (M21 [10]) was 14%, the Activity (M21 [11]) was 6% and the Activity (M21 [12]) was 11%. It also gave an Activity (M21 [13]) of 7%, an Activity (M21 [14]) of 50% and an Activity (M21 [15]) of 49%. It also gave a GI50 (HT-29) of 0.96 µM, a GI50 (M21 [1]) of 0.87 µM and a GI50 (MCF7) of 1.6 µM. The Activity (M21 [16]) was 18% and the Activity (M21 [17]) was 31%.

CC(=O)c1cccc(NC(=O)NCCCl)c1 was tested, and the GI50 (HT-29) was over 100 µM, the GI50 (M21 [1]) was over 100 µM and the GI50 (MCF7) was over 100 µM.

In the case of CCOC(=O)CCCCc1cccc(NC(=O)NCCCl)c1, the GI50 (HT-29) is reported as 8.2 µM, the GI50 (M21 [1]) is reported as 11 µM and the GI50 (MCF7) is reported as 8.7 µM.

With COC(=O)Cc1cccc(NC(=O)NCCCl)c1 the GI50 (HT-29) was 82.7 µM, the GI50 (M21 [1]) was over 100 µM and the GI50 (MCF7) was over 100 µM.

With CCOC(=O)CCCCCc1cccc(NC(=O)NCCCl)c1 the GI50 (HT-29) was 19.8 µM, the GI50 (M21 [1]) was 17.7 µM and the GI50 (MCF7) was 22.5 µM.

In the case of O=C(NCCCl)Nc1cccc(CCCCCO)c1, the Activity (M21 [18]) is reported as 50%, the Activity (M21 [19]) is reported as 6% and the Activity (M21 [20]) is reported as 11%. The Activity (M21 [21]) was 7%, the Activity (M21 [22]) was 50% and the Activity (M21 [23]) was 53%. It also gave a GI50 (HT-29) of 0.16 µM, a GI50 (M21 [1]) of 0.27 µM and a GI50 (MCF7) of 0.48 µM. It also gave an Activity (M21 [24]) of 12% and an Activity (M21 [25]) of 27%.

Work on COC(=O)CCCCCc1cccc(NC(=O)NCCCl)c1 yielded an Activity (M21 [26]) of 4%, an Activity (M21 [27]) of 5% and an Activity (M21 [28]) of 19%. For the same molecule, the Activity (M21 [29]) was 45%, the Activity (M21 [30]) was 49% and the Activity (M21 [31]) was 8%. It also gave an Activity (M21 [32]) of 37%, an Activity (M21 [33]) of 31% and an Activity (M21 [34]) of 1%. The Activity (M21 [35]) was 14%, the Activity (M21 [36]) was 15% and the Activity (M21 [37]) was 72%. For the same molecule, the GI50 (HT-29) was 7.2 µM, the GI50 (M21 [1]) was 7.1 µM and the GI50 (MCF7) was 10.2 µM.

COCCCCCc1cccc(NC(=O)NCCCl)c1 was tested, and the Activity (M21 [10]) was 29%, the Activity (M21 [11]) was 7% and the Activity (M21 [12]) was 14%. It also gave an Activity (M21 [13]) of 9%, an Activity (M21 [14]) of 37% and an Activity (M21 [15]) of 52%. It also gave a GI50 (HT-29) of 0.84 µM, a GI50 (M21 [1]) of 0.94 µM and a GI50 (MCF7) of 1.9 µM. It also gave an Activity (M21 [16]) of 14% and an Activity (M21 [17]) of 24%.

Molecule NC(=O)CCCCCc1cccc(NC(=O)NCCCl)c1 has a GI50 (HT-29) of 5.7 µM, a GI50 (M21 [1]) of 8.9 µM and a GI50 (MCF7) of 21.8 µM.

For O=C(O)Cc1cccc(NC(=O)NCCCl)c1, the GI50 (HT-29) was over 100 µM, the GI50 (M21 [1]) was over 100 µM and the GI50 (MCF7) was over 100 µM.

With COC(=O)CCCCc1cccc(NC(=O)NCCCl)c1 the Activity (M21 [26]) was 4%, the Activity (M21 [27]) was 6% and the Activity (M21 [28]) was 19%. The Activity (M21 [29]) was 46%, the Activity (M21 [30]) was 40% and the Activity (M21 [31]) was 18%. It also gave an Activity (M21 [32]) of 36%, an Activity (M21 [33]) of 34% and an Activity (M21 [34]) of 1%. The Activity (M21 [35]) was 14%, the Activity (M21 [36]) was 20% and the Activity (M21 [37]) was 62%. For the same molecule, the GI50 (HT-29) was 8.1 µM, the GI50 (M21 [1]) was 7.3 µM and the GI50 (MCF7) was 15.1 µM.

CCOC(=O)Cc1cccc(NC(=O)NCCCl)c1 gave a GI50 (HT-29) of over 100 µM, a GI50 (M21 [1]) of over 100 µM and a GI50 (MCF7) of over 100 µM.

With CCOC(=O)c1cccc(NC(=O)NCCCl)c1 the GI50 (HT-29) was over 100 µM, the GI50 (M21 [1]) was 96.4 µM and the GI50 (MCF7) was over 100 µM.

With COC(=O)c1cccc(NC(=O)NCCCl)c1 the GI50 (HT-29) was 80.2 µM, the GI50 (M21 [1]) was 86.2 µM and the GI50 (MCF7) was over 100 µM.

Molecule O=C(O)CCCCc1cccc(NC(=O)NCCCl)c1 has a GI50 (HT-29) of over 100 µM, a GI50 (M21 [1]) of over 100 µM and a GI50 (MCF7) of over 100 µM.
